Only some compounds are listed: those with a hit (about 3.7% of all), similar ones and a draw of the others.
KCC2 mod: KCC2 (human) Cl- transport modulation. B-score of Tl+ flux slope (higher = more flux/activation; lower = inhibition) at 10 µM. 190,000 tested, 2.2% active. Q9H2X9. AID 1456. KCC2 cells, thallium flux FluoZin-2 fluorescence;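 active = thallium flux slope and its plate-corrected score both differing from the plate sample mean at a set confidence after two filtering rounds, in either direction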;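 note: slope of fluorescence scaled to starting intensity during 10 to 20 s after thallium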
PKD1 inh: blocks activity of human protein kinase D1 | PKD1 kinase fluorescence polarization assay | 200,000 tested, 0.056% active | Q15139 | inhibition, % (no concentration beside the values) | AID 797; in the data active = inhibition above about 50%
MDM2 E3 inh: blocks human Mdm2 ubiquitin ligase activity. Q00987. cell-based MDM2 ubiquitination luciferase reporter, 2 h; 0 = plate control, 100 = twice control, blank-subtracted. signal enhancement, % at 5 µM. 210,000 tested, 0.11% active. AID 1230;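 active = signal enhancement of 30% or more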;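 note: luminescence tracks abundance of the self-degrading MDM2-luciferase fusion protein; higher signal means inhibition of MDM2 E3 ligase activity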
Target sequence (Q00987 whole entry, looked up, the tested form may be a part): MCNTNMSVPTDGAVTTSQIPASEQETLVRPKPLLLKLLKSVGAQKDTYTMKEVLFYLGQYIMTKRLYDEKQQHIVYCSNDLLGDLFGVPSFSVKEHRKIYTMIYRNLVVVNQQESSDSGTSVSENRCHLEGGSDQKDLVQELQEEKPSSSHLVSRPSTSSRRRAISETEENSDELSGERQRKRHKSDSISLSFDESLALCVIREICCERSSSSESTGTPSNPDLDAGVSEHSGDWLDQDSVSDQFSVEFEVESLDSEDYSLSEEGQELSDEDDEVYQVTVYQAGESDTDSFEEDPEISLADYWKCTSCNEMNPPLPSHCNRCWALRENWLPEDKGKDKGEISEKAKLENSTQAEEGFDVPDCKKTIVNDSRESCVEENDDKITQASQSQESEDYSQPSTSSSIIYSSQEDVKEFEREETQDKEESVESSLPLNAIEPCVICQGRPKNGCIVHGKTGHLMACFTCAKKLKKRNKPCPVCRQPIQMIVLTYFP
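Material: stable MDM2–luciferase fusion reporter cells / Quantity: 2000 cells/well / Dosing: single 5 µM compound dose, 0.2% final DMSO / Buffer or medium: DMEM / Schedule: 4 h cell settling then 2 h compound exposure, 37 °C / Detection: luminescence with SteadyLite reagent, 15 min at room temperature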
Arbovirus anti: arbovirus infection inhibition | inhibition, % at 10 µM | 200,000 tested, 0.37% active | arbovirus infection cell-based antiviral screen | AID 1251; in the data active = inhibition above about 30%
ROMK mod: modulates human ROMK potassium channel activity. P48048. Tet-inducible ROMK, thallium flux fluorescence; actives lie on both sides. B-score at 10 µM. 130,000 tested, 2% active. AID 1918;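 active = signal ratio slope over the read window, or its plate-corrected B-score, at least 3 SD from the plate mean, either direction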;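 note: B-score of the F/F0 ratio slope over 7 to 12 s after thallium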
Calpain2 inh: blocks pig calpain II enzyme activity; purified calpain II, fluorogenic peptide substrate, 30 min; inhibition, % at 16 µM; 220,000 tested, 0.37% active; AID 1236;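 active = inhibition above about 50%, limit read from the data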
Starred values were filed as active, the others as inactive; nt = not tested or not shown.

SMILES	KCC2 mod	PKD1 inh	MDM2 E3 inh	Arbovirus anti	ROMK mod	Calpain2 inh
CCn1c(SCC(=O)N2CCCC2)nc2c1c(=O)n(C)c(=O)n2C	nt	-14	-10	1	nt	13
CCOc1ccc(C(=O)NC(=S)N(Cc2ccccc2)Cc2ccccc2)cc1	nt	5	0	0	nt	8
O=C(Nc1nc2ccccc2s1)c1cc(-c2ccccc2)nn1-c1ccccc1	1.4	-6	-16	49*	0.26	-12
CC1(C)C(=O)OC(c2c(F)c(F)c(F)c(F)c2F)C2(CCCCC2)C1=O (stereo unspecified)	1.3	-3	4	11	nt	57*
O=C(c1cnc2sccn2c1=O)N(Cc1ccccc1)c1ccccn1	0.54	-12	-9	6	nt	85*
CCc1ccc2nc(NC(=O)Cn3cnc4ccccc4c3=O)sc2c1	0.87	-5	-13	6	-0.78	72*
COc1cc(NC(=S)Nc2cccnc2)cc(OC)c1	0.8	-7	-14	1	nt	-19
COc1ccc(C(=O)NCC(C)(C)SCc2c(C)cc(C)cc2C)cc1	1.3	-2	3	46*	nt	56*
Cc1ccc2nc(NC(=O)C3=NN(c4ccccc4)C(=O)CC3)sc2c1	0.052	0	-15	60*	nt	-24
O=C(COC(=O)c1cc(=O)[nH]c2ccccc12)NC(=O)NC1CCCCC1	-0.56	-1	-15	3	nt	-40
CC(C)CC(=O)N1CCN(S(C)(=O)=O)CC1	6.4*	-8	-14	4	nt	-6
CCOC(=O)c1c(-c2ccccc2)csc1NC(=S)N(CC)CC	-0.77	0	-10	37*	nt	-5
O=C(Nc1scc(-c2ccccc2)c1C(=O)O)c1ccco1	0.054	-10	-27	42*	-0.21	6
c1ccc2c(C3=NNC(=NC4CCCCC4)SC3)c[nH]c2c1	-0.47	6	-10	-8	nt	75*
Cc1ccccc1NC(=S)N1CCC(NC(=O)c2ccco2)CC1	-0.024	-2	6	-2	0.35	-22
O=C(CSc1nccc(=O)[nH]1)N1CCCc2ccccc21	0.054	-14	-4	4	nt	10
Cc1ccc(SC(=O)c2c(C)noc2-c2cc(C)on2)cc1	0.16	nt	-8	nt	-1.6	-4
O=C(Cc1ccccc1)NC(=S)Nc1cc(C(F)(F)F)ccc1Cl	1.2	-4	-27	2	nt	19
Cc1nn(CCCC(=O)NCc2ccccc2)c(C)c1[N+](=O)[O-]	0.19	-5	40*	6	nt	-16
COc1ccccc1-c1cc(C(=O)N2CCc3ccccc3C2)c2ccccc2n1	-1.4	4	-38	42*	nt	-37
CCCCn1c(SCC(=O)NCc2ccco2)nc2ccccc2c1=O	9.1*	2	-11	10	-1.2	-110
Cc1ccc(C(=O)N/C(=C\c2ccc(-c3cccc([N+](=O)[O-])c3)o2)C(=O)NC(C)(C)C)cc1	-0.31	-4	-13	-6	nt	-64
COc1ccc(S(=O)(=O)NCCSCc2ccco2)cc1C	-1.8	1	-10	7	nt	-7
Cc1ccc(O)c(-c2cc(C(=O)Nc3ccc(S(=O)(=O)Nc4nc(C)cc(C)n4)cc3)[nH]n2)c1	-0.13	2	-10	35*	nt	-20
Cc1ccc(C(=O)NCC(=O)NCC(=O)OCc2ccc(Cl)cc2)cc1	0.045	-10	-4	-1	-0.24	3
SMILES	KCC2 mod	PKD1 inh	MDM2 E3 inh	Arbovirus anti	ROMK mod	Calpain2 inh
COC(=O)C(Nc1ccccc1Cl)(c1cc(C)c(O)c(C)c1)C(F)(F)F (stereo unspecified)	-1.8	-8	-16	-40	nt	52*
CCOC(=O)c1ccc(NC(=O)C(=O)NCc2ccco2)cc1	-0.56	8	-13	-12	-0.37	-38
COC(=O)C(=C/C(C)=C/c1cccnc1)C(=O)OC	0.4	-10	1	4	-1.5	-33
CCCC(=O)Nc1ccc(Cl)c(NC(=S)NC(=O)c2cc3ccccc3o2)c1	2.4	2	nt	-7	0.39	52*
Cn1nc(C(=O)Nc2ccc(S(=O)(=O)N3CCCCC3)cc2)c2ccccc2c1=O	1.3	-5	-8	10	0.58	51*
O=C(NNC(=S)Nc1ccccc1)c1cccc(Br)c1	3.3*	1	-14	5	-1.5	23

Screens from PubChem.
